The target in assay [1] is T1, PfP2-tetramer (Plasmodium falciparum P2, recombinant) (Plasmodium falciparum, UniProt O00806).
T1 sequence (O00806 1-112): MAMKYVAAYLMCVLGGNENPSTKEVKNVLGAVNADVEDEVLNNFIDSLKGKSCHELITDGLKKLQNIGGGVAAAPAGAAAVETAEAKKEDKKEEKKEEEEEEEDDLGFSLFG
The experiment in a line: isothermal titration calorimetry. The format is binding. An outline of the steps: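 Recombinant PfP2 tetramer (0.075 mM) in the sample cell, with buffer in the reference cell, at pH 7.4 and 25 °C. The hydrophobic dye ligand (15 mM, syringe) was added in 50 injections of 5 μl, each lasting 10 s and spaced 4 min apart, with stirring. Titration heats were fitted to a binding model for K, ΔH, ΔS and n.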
For orientation: Isothermal titration calorimetry measures the heat released or taken up as one component is titrated into another.

Assay [2] deals with Plasmodium falciparum P2 (recombinant) (Plasmodium falciparum). The experiment in a line: SEC. In general terms: Size exclusion chromatography separates by hydrodynamic size, large species first.

As for `O=S(=O)(O)c1cccc2cccc(Nc3ccccc3)c12` [ANS], in assay [1], the dissociation constant (Kd) (as a rule, the free concentration of one partner at which half of the binding sites on the other are occupied at equilibrium, for simple one-to-one binding) worked out at 102 µM. Take “Plasmodium falciparum P2 (recombinant) (natural protein)”: the stoichiometry N – broadly, the number of molecules, sites or subunits per partner or assembly – in assay [2] was 4.

(Values after article PMC5668626 (Biochemistry and Biophysics Reports, 2015).)
